Results published in paper PMC8159369 (Chemical Science, 2020).

Molecular target: HRP-labeled WGA
Test: Enzyme-linked lectin assay
Design: species or system Triticum vulgaris
Details: inhibition of binding of HRP-labeled WGA to covalently immobilized GlcNAc
Method in brief: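 ELLA in which the test compound competes with a surface-coated reference ligand for lectin binding. Dose–response curves were recorded over a concentration series. IC50 is the concentration giving 50% inhibition of lectin binding.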

IC50: 15 mM
Structure (SMILES): CC(=O)N[C@@H]1[C@@H](O)[C@H](O)[C@@H](CO)O[C@H]1O [GlcNAc, N-acetylglucosamine]
